Data published in ChEMBL document CHEMBL1135044, “Studies on the side-chain hydroxylation of ifosfamide and its bromo analogue” (Bioorg Med Chem Lett, 2002).

How the values were obtained:
Mus musculus [1] = species on record: Mus musculus; assay: Effective dose that produce antitumor activity against L1210 leukemia in mice; format: functional
Summary of the method: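 CD2F1 mice were inoculated ip with 10^5 ascitic L1210 cells in PBS and given a single ip dose on day 3 (advanced disease), following NIH/NCI in vivo screening protocols. ILS was calculated as T/C × 100 − 100 from average survival times. ED50, the dose giving 50% ILS, was read graphically from least-squares dose–effect curves.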

Mus musculus [2] = species on record: Mus musculus; assay: Maximum tolerated dose against L1210 leukemia in mice; format: functional
Summary of the method: (§1)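 Sub-acute toxicity was tested in healthy, non-tumour-bearing CD2F1 females (12–16 weeks, 25–27 g), given a single ip injection or oral gavage and observed for 45 days. Mortality was pooled from 3–6 experiments, usually 4–7 dose levels, with ≥5 mice per group. Litchfield–Wilcoxon log-dose curves were fitted. LD50 (with 95% confidence limits) and LD5 (taken as MTD) were estimated graphically.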

[3] = Dose required to kill 50% of healthy, non-tumour-bearing mice (LD50); conditions: mouse, in vivo; summary of the method: as §1
[4] = Therapeutic index represented as LD50/ED50 was determined

SMILES	ED50 (Mus musculus [1]) [mg/kg]	MTD (Mus musculus [2]) [mg/kg]	LD50 [3] [mg/kg]	TI [4] [Ratio]
O=P1(NCCCl)OCCCN1CCCl (stereo not drawn) [IFOSFAMIDE]	96.4	518	687	7.1
O=P1(NCCCl)OCCCN1CCBr (stereo not drawn)	34.3	236	320	9.3
[2H]C([2H])(CCl)NP1(=O)OCCCN1C([2H])([2H])CCl (stereo not drawn)	67.8			
[2H]C([2H])(CCl)NP1(=O)OCCCN1C([2H])([2H])CBr (stereo not drawn)	23.6			
O=[P@]1(NCCCl)OCCCN1CCBr	21.3	230	289	13.6
[2H]C([2H])(CCl)N[P@]1(=O)OCCCN1C([2H])([2H])CBr	15	196	265	17.7
